An excerpt weighted towards active compounds, which were near 2.4% of everything screened.
TNF death inh: inhibitors of TNF-alpha triggered necroptosis, primary screen, cell-based, Jurkat FADD-/-, single concentration. actives 0.068% (n = 220,000). Jurkat FADD-/- TNF necroptosis rescue, ATP luminescence, 24 h; 0 = TNF only, 100 = no-TNF cells. activation (protection from cell death), % at 10 µM;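 active = activation, meaning protection from cell death, of at least 50% relative to plate controls; inactive = activation below 50%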;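 note: necroptosis triggered by 40 ng/mL TNF-alpha added together with compound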
Dynein cargo inh: inhibitors of GR-EGFP nuclear translocation, primary screen, dynein cargo transport inhibitor project, imaging, high-content, 3617.4 mouse cells. test concentration mostly 20 µM; stimulated with dexamethasone, 1 µM; hits give low values. z-score, hits read low. actives 0.47% (n = 220,000). AID 1381, 2008;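 active = plate z-score of nuclear minus cytoplasmic receptor signal below a set negative limit, without overly bright fluorescence or cell loss, cut at about -3.5 in these data, passing the limit was not always enough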;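 note: z-score of nuclear minus cytoplasmic ring GR-EGFP intensity difference per well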
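Schedule: 48 h induction, then 1 h compound, then 30 min agonist, 37 °C. Buffer or medium: tetracycline-free induction medium containing charcoal-stripped FBS. Reagent: 1.0 µM final dexamethasone stimulus. Evaluation: nuclear versus cytoplasmic GR-EGFP signal, averaged per well. Signal: high-content fluorescence imaging after fixation.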
zVAD death inh: inhibitors of zVAD-triggered necroptosis, primary screen, L929 cells | L929 zVAD necroptosis rescue, ATP luminescence, 24 h; with zVAD 60 µM | viability rescue, % at 10 µM | AID 1377, 2008 | actives 0.38% (n = 220,000);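 active = activation, scaled between plate controls, above about 75%, limit read from the data; inactive = activation under that limit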;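 note: 0% = zVAD with DMSO and 100% = DMSO alone without zVAD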
Mdm2 ligase inh: MDM2-luciferase reporter signal enhancers, primary screen, MDM2 E3 ligase inhibitor project, cell-based, luminescence, 1536-well; E3 ubiquitin-protein ligase Mdm2 (Homo sapiens), Q00987; cell-based MDM2 ubiquitination luciferase reporter, 2 h; 0 = plate control, 100 = twice control, blank-subtracted; signal enhancement, % at 5 µM; actives 0.11% (n = 210,000);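 active = signal enhancement of 30% or more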;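 note: luminescence tracks abundance of the self-degrading MDM2-luciferase fusion protein; higher signal means inhibition of MDM2 E3 ligase activity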
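Timing – 2 h compound exposure at 37 °C · Assay system – mammalian cells stably expressing self-ubiquitinating, self-degrading MDM2 E3–luciferase fusion · Amount – 2000 cells seeded into each well · Measure – % luminescence enhancement versus blank-corrected plate control mean · Measured by – SteadyLite luminescence, 15 min reagent step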
Hck-Nef inh: inhibitors of Nef-activated human Hck kinase, primary screen, biochemical, Z-Lyte FRET, 384-well, Hck-YEEI | inhibition, % at 20 µM | AID 463187, 2010 | Recombinant Hck-YEEI plus Nef, Z-Lyte FRET kinase assay | actives 0.68% (n = 220,000) | Tyrosine-protein kinase HCK (Homo sapiens), P08631;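 active = Hck-Nef kinase inhibition above about 50%, limit read from the data; inactive = inhibition below that limit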;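 note: 0% = DMSO with Hck plus Nef and 100% = Hck alone without Nef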
Target sequence (P08631 whole entry, looked up): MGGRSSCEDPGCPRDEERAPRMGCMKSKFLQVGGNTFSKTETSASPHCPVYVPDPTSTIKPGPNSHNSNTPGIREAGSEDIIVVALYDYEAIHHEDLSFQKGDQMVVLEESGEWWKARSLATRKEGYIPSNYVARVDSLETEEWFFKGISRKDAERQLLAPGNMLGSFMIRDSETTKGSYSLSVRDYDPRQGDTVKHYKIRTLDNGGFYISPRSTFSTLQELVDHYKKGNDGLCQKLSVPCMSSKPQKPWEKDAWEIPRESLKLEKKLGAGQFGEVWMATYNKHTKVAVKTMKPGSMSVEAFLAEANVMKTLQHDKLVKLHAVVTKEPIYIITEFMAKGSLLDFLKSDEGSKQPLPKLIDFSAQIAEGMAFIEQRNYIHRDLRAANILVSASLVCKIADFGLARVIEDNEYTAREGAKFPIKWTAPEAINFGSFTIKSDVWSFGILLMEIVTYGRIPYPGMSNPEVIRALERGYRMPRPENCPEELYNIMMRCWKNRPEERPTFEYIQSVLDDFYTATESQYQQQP
Autophagy mod: autophagy modulators in MEF cells, primary screen, imaging, high-content, MEF GFP-LC3 | MEF GFP-LC3 puncta imaging; test concentration mostly 10 µM | calls only at 10 µM (by protocol) | actives 0.98% (n = 190,000);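 active = percentage of spot-positive cells more than 3 SD above its plate mean, without a fluorescence outlier flag or 80% toxicity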;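 note: spot-positive cell cutoff set from DMSO-treated cells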
Hck-Nef confirm: retest of Hck:Nef kinase inhibitor hits, confirmation, biochemical, Z-Lyte FRET, 384-well, p-Tyr peptide counterscreen. shares compounds with Hck-Nef inh. Recombinant Hck-YEEI:Nef, Z-Lyte FRET kinase assay. calls only at 10 µM. actives 28% (n = 1,300);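 active = average inhibition of at least 50%, with Z-scores no higher than 3 in both the phospho-tyrosine peptide and fluorescence counterscreens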
The depositor's hits bear a star; i = inactive; nt = no result given; + = active, no number.

SMILES	TNF death inh	Dynein cargo inh	zVAD death inh	Mdm2 ligase inh	Hck-Nef inh	Autophagy mod	Hck-Nef confirm
Cc1cc(C)nc(NC(=O)Nc2ccc3c(c2)OCO3)c1	1	1.1	31	-30	18	i	nt
COc1ccc(C(=O)Nc2ccc(O)c3c(=O)cc(-c4cccc(Cl)c4)oc23)cc1	-3	1.1	0	13	83*	nt	i
Cc1nnc(N2CCCCC2)c2ccccc12	0	-1.4	0	-17	-1	i	nt
Cc1cc2occ(CC(=O)NC3=NCCS3)c2cc1C(C)C	0	-0.25	0	5	-1	+	nt
O=C1CN(C(=O)c2cc3ccccc3oc2=O)C(c2ccc(F)cc2)c2cc(F)ccc2N1 (configuration not stated)	4	1.8	-1	nt	-4	i	nt
O=C1N/C(=N\N=C\c2ccccn2)SC1Cc1cccc(SC(F)F)c1 (configuration not stated)	-15	-0.81	82*	8	2	i	nt
CCOC(=O)c1ccc(Nc2nc(C(=O)OCC)nc3ccccc23)cc1	0	0.55	1	-9	1	i	nt
COc1ccc(/C(C)=C(\C#N)C(=O)OC(C)C)cc1OC	-1	-0.6	0	1	6	i	nt
COc1ccc(-n2c(N)c(C(=O)NCc3ccco3)c3nc4ccccc4nc32)cc1	-10	0.56	3	-5	69*	i	i
CCN(CC)c1ccc(/C=N/n2nnnc2N)c(O)c1	-6	0.47	1	-6	57*	i	i
COC(=O)[C@@]1(Cc2ccc(F)cc2)[C@H]2c3cc(C(=O)N(C)C)n(Cc4c(CO)[nH]cc(C)c4=O)c3C[C@H]2CN1C(=O)c1ccccc1	-4	0.35	0	nt	7	i	nt
O=C(Nc1ccc(-n2nncc2-c2ccco2)cc1)c1cc2ccccc2oc1=O	0	-1.2	1	2	51*	i	+
Fc1cccc(Nc2ncnc3[nH]ncc23)c1	1	-0.24	10	-9	42	i	nt
Cc1nc(NC(=O)c2ccccc2)sc1-c1csc(Nc2ccc(C(=O)O)cc2)n1	-14	0.016	1	nt	93*	nt	i
O=C1Nc2ccccc2/C1=N\c1sc2c(c1C(=O)Nc1ccccc1)CCCC2	-3	0.43	nt	-12	-4	+	nt
O=C(NC1CC1)c1cc(-c2ccco2)nc2ccccc12	0	1.9	0	-5	72*	nt	+
N#C/C(=C\c1ccc(OC(=O)c2ccc(Cl)s2)cc1)c1nc2ccccc2[nH]1	0	-0.0032	3	2	56*	i	+
CCOC(=O)c1cc(-c2ccccc2)sc1NC(=O)C(C)(C)C	-2	-0.83	0	-3	1	i	nt
COC(=O)Cc1[nH]n(-c2nc3ccccc3s2)c(=O)c1C(C)=Nc1ccc(Cl)cc1	-10	1.1	0	-59	64*	nt	i
O=C(Cn1c2ccccc2c(=O)c2ccccc21)N/N=C/c1cc([N+](=O)[O-])ccc1N1CCCCCC1	-3	-1.2	1	-9	81*	+	+
COc1ccc(N=Nc2n(C)c3ccccc3[n+]2C)cc1	-25	2.2	-3	-90	11	nt	nt
COc1ccc(-c2nnc(SCC(=O)Nc3sc4c(c3C#N)CCCC4)n2-c2ccccc2)cc1	0	0.038	-1	-6	96*	+	+
CCC(C)N1CC(O)=C(c2nc3ccccc3[nH]2)C1=N (configuration not stated)	1	1.6	9	-20	58*	i	+

Source: PubChem BioAssay
